For orientation: IC50 means the concentration that inhibits the measured activity by half. Lower therefore signals inhibition by little substance.

Structures are written as SMILES. A value given as a limit tells only on which side of the number the result lay.

The values below come from ChEMBL document CHEMBL2040844, “Anthranilic acid-based diamides derivatives incorporating aryl-isoxazoline pharmacophore as potential anticancer agents: design, synthesis and biological evaluation” (Eur J Med Chem, 2012).

In experiment [1] the test system is HepG2. Kind of experiment: Cytotoxicity against human HepG2 cells after 72 hrs by MTT assay. The class given is functional, cell-based. The settings on record: for IC50: HepG2, 72 h. In short, it runs like this:
(§1)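 MTT assay. Cells were seeded at 2 × 10⁴ per well, grown to subconfluence, then exposed to serial dilutions of compound in test medium for 72 h at 37 °C in humidified 5% CO₂. MTT was added for 4 h, formazan was dissolved in DMSO, and absorbance was read at 570 nm. IC50 values were derived from dose-response. Triplicate wells, three independent experiments; 5-FU served as positive control.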
Background: Tetrazolium assays rely on reduction of a dye to a coloured formazan, in cell work by metabolically active cells.

Experiment [2] relates to SGC-7901. Kind of experiment: Cytotoxicity against human SGC7901 cells after 72 hrs by MTT assay. The class given is functional, cell-based. The settings on record: SGC-7901, 72 h. The method, boiled down:
as §1

In experiment [3] the test system is SGC-7901. Kind of experiment: Growth inhibition of human SGC7901 cells at 40 ug/ml after 72 hrs by MTT assay. It counts as functional. The settings on record: SGC-7901, 72 h, read-out: GI. In short, it runs like this:
(§2)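 Single-concentration screen at 40 µg/mL, reported as % cell growth inhibition. Cells were seeded at 2 × 10⁴ per well, grown to subconfluence, then treated for 72 h at 37 °C in humidified 5% CO₂. MTT was added for 4 h, formazan was dissolved in DMSO, and absorbance was read at 570 nm. Triplicate wells, three independent experiments; 5-FU served as positive control.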

Experiment [4] deals with NCI-H460. Kind of experiment: Growth inhibition of human NCI-H460 cells at 40 ug/ml after 72 hrs by MTT assay. It counts as functional. The settings on record: NCI-H460, 72 h, read-out: GI. In short, it runs like this:
as §2

For experiment [5], the system named is BGC-823. Kind of experiment: Cytotoxicity against human BGC823 cells after 72 hrs by MTT assay. It counts as functional, cell-based. The settings on record: for IC50: BGC-823, 72 h. In short, it runs like this:
as §1

Experiment [6] has as its system NCI-H460. Kind of experiment: Cytotoxicity against human NCI-H460 cells after 72 hrs by MTT assay. It counts as functional, cell-based. The note with it: NCI-H460, 72 h. The method, boiled down: as §1
Experiment [7] concerns BGC-823. Kind of experiment: Growth inhibition of human BGC823 cells at 40 ug/ml after 72 hrs by MTT assay. The settings on record: BGC-823, 72 h, read-out: GI. It counts as functional. In short, it runs like this:
as §2

Experiment [8] concerns MCF7. Kind of experiment: Cytotoxicity against human MCF7 cells after 72 hrs by MTT assay. The class given is functional, cell-based. The settings on record: MCF7, 72 h. The method, boiled down:
as §1

The test system of experiment [9] is MCF7. Kind of experiment: Growth inhibition of human MCF7 cells at 40 ug/ml after 72 hrs by MTT assay. The class given is functional. The settings on record: MCF7, 72 h, read-out: GI. The method, boiled down: as §2
For experiment [10], the system named is HepG2. Kind of experiment: Growth inhibition of human HepG2 cells at 40 ug/ml after 72 hrs by MTT assay. It counts as functional. The settings on record: HepG2, 72 h, read-out: GI. The method, boiled down:
as §2

As to `CNC(=O)c1cc(Cl)cc(C)c1NC(=O)C1CC(c2ccc(F)cc2)=NO1` (configuration not stated), the IC50 in [1] was more than 100 µM; in experiment [2] it was more than 100 µM; in [5], more than 100 µM; in [6], 50.3 µM; in [8], more than 100 µM. Further, the inhibition of growth at 40 µg/mL is 12.8% in experiment [3]; 42.9% in experiment [4]; 14.6% in [7]; 40.8% in experiment [9]; 26.7% in experiment [10].
Turning to `CCCNC(=O)c1cc(Cl)cc(C)c1NC(=O)C1CC(c2ccc(F)cc2)=NO1` (configuration not stated), the concentration for half-maximal inhibition (IC50) in experiment [1], in experiment [2], in experiment [5], in [6] and in experiment [8] was more than 100 µM throughout. Moreover, the inhibition of growth at 40 µg/mL in experiment [3] was 30.5%; in experiment [4] it was 20%; in experiment [7], 23.5%; in [9], 33%; in experiment [10], 29.1%.
Regarding `Cc1cc(Cl)cc2c(=O)oc(C3CC(c4ccc(Cl)cc4)=NO3)nc12` (configuration not stated), the half-maximal inhibitory concentration (IC50) in [1] is 43.6 µM; in experiment [2], 68.8 µM; in experiment [5], 54.4 µM; in [6] it was 41.9 µM; in experiment [8], 68.7 µM. Also, the inhibition of growth at 40 µg/mL in experiment [3] worked out at 35.6%; in [4], 58.1%; in experiment [7], 31.5%; in [9], 37.7%; in experiment [10] it was 52.4%.
On to `COc1cc(C2=NOC(c3nc4c(C)cc(Cl)cc4c(=O)o3)C2)cc(OC)c1OC` (configuration not stated), for which the half-inhibitory concentration (IC50) in experiment [1], in experiment [2], in [5], in [6] and in experiment [8] was more than 100 µM in each case. The inhibition of growth at 40 µg/mL amounted to 0% in [3]; 0% in experiment [4]; 0% in [7]; 12.4% in experiment [9]; 16.5% in [10].
As to `O=c1[nH]cc(F)c(=O)[nH]1` [FLUOROURACIL], the concentration for half-maximal inhibition (IC50) in experiment [1] was determined as 4.8 µM; in [2], 6.3 µM; in experiment [5], 4.5 µM; in [6], 2.4 µM; in experiment [8], 12.5 µM. Besides, the inhibition of growth at 40 µg/mL in experiment [3] turned out to be 80.8%; in [4], 89.7%; in experiment [7] it was 85.7%; in experiment [9] it was 80.4%; in experiment [10], 81.3%.
As to `Cc1cc(Cl)cc(C(=O)NC(C)C)c1NC(=O)C1CC(c2ccc(F)cc2)=NO1` (configuration not stated), the inhibition of growth at 40 µg/mL was 17.2% in experiment [3]; 0% in experiment [4]; 0% in [7]; 4.8% in experiment [9]; 13.6% in experiment [10].
With `CCN(CC)C(=O)c1cc(Cl)cc(C)c1NC(=O)C1CC(c2ccc(Cl)cc2)=NO1` (configuration not stated), the Activity entry in experiment [1] and in experiment [5] was “Dose-dependent effect” each time. Further, the 50% inhibitory concentration (IC50) in experiment [1] amounted to 37.7 µM; in [2], 37.4 µM; in experiment [5], 36.5 µM; in [6], 37.5 µM; in [8], 34.5 µM. The inhibition of growth at 40 µg/mL is 76.3% in experiment [3]; 63.5% in [4]; 59.6% in experiment [7]; 62.1% in [9]; 59.2% in [10].
Turning to `Cc1cc(Cl)cc(C(=O)NC(C)C)c1NC(=O)C1CC(c2ccc(Cl)cc2)=NO1` (configuration not stated), the inhibition of growth at 40 µg/mL in experiment [3] was found to be 24.2%; in experiment [4] it was 10.3%; in experiment [7], 38.7%; in experiment [9] it was 3.9%; in experiment [10] it was 12.3%.
The corresponding values for `CCN(CC)C(=O)c1cc(Cl)cc(C)c1NC(=O)C1CC(c2cc(OC)c(OC)c(OC)c2)=NO1` (configuration not stated) are 28.3%, 0%, 27.8%, 23.5% and 28.6%.
With `COc1cc(C2=NOC(C(=O)Nc3ccccc3C(=O)NC(C)C)C2)cc(OC)c1OC` (configuration not stated), the inhibition of growth at 40 µg/mL in experiment [3] came to 0%; in experiment [4] it was 0%; in [7] it was 0%; in experiment [9], 0%; in experiment [10], 11.7%.
As for `CNC(=O)c1cc(Cl)cc(C)c1NC(=O)C1CC(c2ccc(Cl)cc2)=NO1` (configuration not stated), the 50% inhibitory concentration (IC50) in [1], in experiment [2], in [5], in experiment [6] and in [8] was more than 100 µM throughout. Also, the inhibition of growth at 40 µg/mL in [3] stood at 24.6%; in experiment [4], 0%; in [7], 13.2%; in experiment [9] it was 22.6%; in experiment [10], 18.7%.
Regarding `CC(C)NC(=O)c1ccccc1NC(=O)C1CC(c2ccc(F)cc2)=NO1` (configuration not stated), the inhibition of growth at 40 µg/mL was 10.3% in experiment [3]; 0% in experiment [4]; 21.5% in [7]; 0% in experiment [9]; 0% in [10].
Take `Cc1cc(Cl)cc2c(=O)oc(C3CC(c4ccc(F)cc4)=NO3)nc12` (configuration not stated): the IC50 in experiment [1] amounted to 53.4 µM; in experiment [2], 53.4 µM; in [5], 34.9 µM; in [6], 35.8 µM; in experiment [8], 51.9 µM. Further, the inhibition of growth at 40 µg/mL was 42.7% in experiment [3]; 64.6% in [4]; 72.1% in experiment [7]; 54.7% in [9]; 38.9% in experiment [10].
`CNC(=O)c1ccccc1NC(=O)C1CC(c2cc(OC)c(OC)c(OC)c2)=NO1` (configuration not stated): the inhibition of growth at 40 µg/mL in [3] came out at 12%; in experiment [4], 0%; in experiment [7], 20.8%; in experiment [9], 9.1%; in experiment [10] it was 31.4%.
Turning to `CCCNC(=O)c1cc(Cl)cc(C)c1NC(=O)C1CC(c2ccc(Cl)cc2)=NO1` (configuration not stated), the inhibition of growth at 40 µg/mL was 14.7% in experiment [3]; 13.6% in experiment [4]; 24.5% in experiment [7]; 22.2% in [9]; 16.7% in experiment [10].
Regarding `CNC(=O)c1ccccc1NC(=O)C1CC(c2ccc(Cl)cc2)=NO1` (configuration not stated), the inhibition of growth at 40 µg/mL in [3] was found to be 7.8%; in [4], 5.7%; in experiment [7] it was 13.3%; in experiment [9] it was 16.5%; in [10], 50.6%.
`Cc1cc(Cl)cc(C(=O)Nc2ccccc2)c1NC(=O)C1CC(c2ccc(F)cc2)=NO1` (configuration not stated): the inhibition of growth at 40 µg/mL in experiment [3] is 11.6%; in experiment [4], 0%; in [7], 26.4%; in experiment [9], 17%; in experiment [10], 5.1%.
Turning to `Cc1cc(Cl)cc(C(=O)NC2CCCCC2)c1NC(=O)C1CC(c2ccc(F)cc2)=NO1` (configuration not stated), the inhibition of growth at 40 µg/mL in experiment [3] worked out at 15.6%; in [4], 33.3%; in [7] it was 34.3%; in experiment [9] it was 24.8%; in experiment [10], 10%.
In the case of `CC(C)NC(=O)c1ccccc1NC(=O)C1CC(c2ccc(Cl)cc2)=NO1` (configuration not stated), the inhibition of growth at 40 µg/mL in [3] was 13.6%; in [4] it was 0%; in experiment [7], 14.6%; in experiment [9], 0%; in [10], 5.5%.
Turning to `Cc1cc(Cl)cc(C(=O)NC2CCCCC2)c1NC(=O)C1CC(c2ccc(Cl)cc2)=NO1` (configuration not stated), the inhibition of growth at 40 µg/mL was found to be 3.1% in experiment [3]; 15.1% in [4]; 18.3% in [7]; 9.6% in [9]; 15.6% in [10].
Regarding `COc1cc(C2=NOC(C(=O)Nc3c(C)cc(Cl)cc3C(=O)NC(C)C)C2)cc(OC)c1OC` (configuration not stated), the inhibition of growth at 40 µg/mL in [3] stood at 0%; in experiment [4], 0.5%; in experiment [7] it was 11.7%; in experiment [9], 9.1%; in experiment [10] it was 12.9%.
Turning to `CNC(=O)c1ccccc1NC(=O)C1CC(c2ccc(F)cc2)=NO1` (configuration not stated), the inhibition of growth at 40 µg/mL in experiment [3] was 0%; in experiment [4] it was 0%; in experiment [7], 21.4%; in experiment [9], 0%; in experiment [10], 9.1%.
